# Compound activity (PubChem)
# S1P3 ag: S1P3 (human) receptor agonism | Q99500 | S1P3 NFAT-BLA reporter cells, FRET ratio; relative to 1 µM S1P, basal subtracted | activation, % at 4.5 µM | actives 0.1% (n = 60,000);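 active = activation above the screen-wide mean plus 3 SD, cut at about 4.5% in these data, passing the limit was not always enough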
#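 Material: Human S1P3 NFAT-BLA reporter CHO cells | Incubation: Overnight plating, 4 h compound 37 °C, 2 h substrate RT | Signal: FRET β-lactamase substrate fluorescence, excitation 405 nm, 460/535 nm emission ratio, background-subtracted | Compound: 4.5 µM final, single dose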
# M1 antagonist: M1 muscarinic receptor (rat) antagonism. P08482. CHO-M1 cells, Fluo-4 calcium, ACh EC80 antagonist mode; hits give low values. B-score at 10 µM. actives 3.4% (n = 64,000). AID 628;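 active = calcium fluorescence response, raw or row-and-column corrected B-score, differing from the plate sample mean either way at a set confidence level, mostly lower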
# Target sequence (P08482 whole entry, looked up): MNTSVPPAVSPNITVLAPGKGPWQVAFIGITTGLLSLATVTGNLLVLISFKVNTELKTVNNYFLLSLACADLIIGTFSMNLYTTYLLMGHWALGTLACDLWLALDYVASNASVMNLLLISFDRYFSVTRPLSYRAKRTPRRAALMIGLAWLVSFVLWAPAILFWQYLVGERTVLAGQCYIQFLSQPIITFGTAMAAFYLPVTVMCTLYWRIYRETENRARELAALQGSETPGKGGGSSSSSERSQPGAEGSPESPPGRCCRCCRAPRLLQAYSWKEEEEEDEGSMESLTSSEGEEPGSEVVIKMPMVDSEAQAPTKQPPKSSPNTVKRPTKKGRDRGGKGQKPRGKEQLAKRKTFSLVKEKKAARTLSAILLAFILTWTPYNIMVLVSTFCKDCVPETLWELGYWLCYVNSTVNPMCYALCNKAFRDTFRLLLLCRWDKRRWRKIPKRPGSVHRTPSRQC
# S1P1 ag pot: S1P1 (human) agonism or agonism potentiation | P21453 | S1P1 CRE-bla cells, forskolin, beta-lactamase FRET, potentiator mode; S1P1 agonist co-added at EC20, 2 nM; 100% = saturating reference agonist, 0% = basal | activation, % at 9.5 µM | actives 0.57% (n = 56,000) | AID 449;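 active = activation above a cutoff set at the mean activation of all tested compounds plus 3 SD, cut at about 54% in these data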;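 also: forskolin at 4 µM as EC80 and the EC20 agonist is SEW2871; 100% = SEW2871 at its EC100 plus forskolin at EC80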
# D1 allo mod: allosteric modulators of human D1 dopamine receptor; actives 5.9% (n = 58,000); HEK293 D1, CRE-luciferase, dopamine EC30 potentiation; actives deviate in either direction; B-score at 10 µM; AID 641;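 active = luminescence count or its row- and column-corrected plate score outside the 99.7% band of the plate's sample wells, on either side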
# M1 agonist: agonists of M1 muscarinic receptor; CHO-M1 cells, Fluo-4 calcium fluorescence, agonist mode; hits give high values; B-score at 10 µM; actives 3% (n = 64,000);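 active = fluorescence rise, raw or as B-score row- and column-corrected plate score, outside the 99.7% band of its plate's samples, either direction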
# D1 mod confirm: D1 receptor (human) allosteric modulation, confirmed; shares compounds with D1 allo mod; HEK293 D1 CRE-luciferase, dopamine EC30 potentiation; hits give high values; luminescence at 10 µM; actives 88% (n = 2,200);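 active = luminescence in either of two replicates above the same-plate mean plus 3 SD of the low-dose dopamine control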
# D1 no dopamine: secondary test of D1 modulators: activity without dopamine; shares compounds with D1 allo mod; HEK293 D1 CRE-luciferase, luminescence, no dopamine; hits give high values; luminescence at 10 µM; actives 0.8% (n = 1,900); in the data active = luminescence above about 3900
# Isoprot counter: isoproterenol response counter-screen activity for D1 modulators; HEK293 D1 CRE-luciferase, isoproterenol EC30 counter-screen; calls only at 10 µM; actives 63% (n = 2,200); shares compounds with D1 allo mod;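 active = luminescence in either replicate above plate mean of wells with a partly effective reference agonist dose plus 3 SD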;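 also: isoproterenol raises cAMP through native beta-adrenoceptor Gs so signal bypasses D1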
# An asterisk follows results filed as active; i = inactive; / = no result shown; + = active, no number. Hits are enriched below; roughly 11% of the tested compounds scored in any of these assays.
SMILES,S1P3 ag,M1 antagonist,S1P1 ag pot,D1 allo mod,M1 agonist,D1 mod confirm,D1 no dopamine,Isoprot counter
CCOC(=O)C(C)Sc1nc2c(c(=O)[nH]c(=O)n2C)n1C/C=C(/C)Cl (stereo not given),-1,0.12,-3,9.3*,-0.18,12104*,1572,+
CNc1nc(C)c(C(=O)OCc2ccccc2)s1,0,-0.5,-7,18*,-0.91,16572*,1592,+
CCOC(=O)Cn1c(CN(Cc2ccccc2)Cc2ccccc2)nc2c1c(=O)n(C)c(=O)n2C,0,-0.2,-23,0.045,1.6,/,/,/
CCN(CC(=O)Nc1c(C(=O)OC)[nH]c2ccccc12)c1ccc2c(c1)OCO2,1,0.8,-5,8.3*,1.8,11912*,1772,+
Cc1cc2c(c(N)n1)c(=O)oc1ccccc12,-1,-0.33,-23,22*,-0.33,19088*,/,+
COc1ccc2c(C)c(C(=O)NCC(C)O)oc2c1OC (stereo not given),/,-0.037,/,7.5*,0.37,11688*,1436,+
O=C(CN1C(=O)c2ccccc2S1(=O)=O)N1CCOCC1,-2,0,0,0.76,0.58,/,/,/
Cc1ccc(-c2nnc3n2N=C(c2ccccc2)CS3)cc1,-1,0.41,34,8.3*,0.4,21908*,1732,+
COc1ccc(C)cc1S(=O)(=O)N1CCCCC1,0,-0.1,-1,-0.081,-0.37,/,/,/
O=C(O)c1ccc(CSc2nnc(COc3ccc(Cl)cc3Cl)o2)cc1,-1,0.18,-8,5.6*,1.2,10144*,/,+
CCOC(=O)c1nn(-c2ccccc2)c(=O)c2c(N)scc12,/,0.33,/,6.3*,-0.38,16104*,1620,+
O=C(NCc1ccco1)c1nn(-c2ccccc2)c(=O)c2ccccc12,7,0.054,-51,5.2*,0.051,15012*,1664,i
CCOC(=O)CSC1=NC(=O)CS1,-2,0.52,-7,-0.023,0.37,/,/,/
O=C(CSc1nnc(C2COc3ccccc3O2)o1)N1CCOCC1 (stereo not given),0,/,-4,-0.77,/,/,/,/
CCN(Cc1ccccc1)C(c1ccncc1)c1nnnn1C(C)(C)C (stereo not given),-2,0.99,0,0.013,0.79,/,/,/
Nc1ncnc2oc(-c3ccco3)c(-c3ccco3)c12,-1,0.067,32,10*,-0.88,19128*,24288*,+
O=C(O)c1[nH]c2ccc(Cl)cc2c1CC(=O)N1CCN(c2ccccc2)CC1,-1,0.45,-42,3.1*,0.013,5332,1412,i
CC(C)C(=O)Nc1ccc2c(c1)C(=O)N(CCC(=O)O)C2=O,0,-0.062,-78,-0.74,0.44,/,/,/
COc1ccc2nc(NC(=O)CSc3nc4cccnc4n3C)sc2c1,-1,/,18,/,/,/,/,/
CC1(C)Cc2c(C#N)c(NCCCO)nc(-c3ccccc3)c2CO1,-1,-0.62,-26,5.8*,-0.6,11280*,1708,+
CN(CC(=O)N1CCN(C2CCCCC2)CC1)S(=O)(=O)c1cccc2nsnc12,-2,-0.9,-3,0.98,-0.33,/,/,/
CSC1=NCCN1C(=O)COc1ccccc1,0,-0.3,-2,1,-0.053,/,/,/
COc1ccc(NC(=O)CN2C(=O)CC(C)(C)S(=O)(=O)c3ccccc32)cc1,-1,0.52,-3,-0.056,-0.82,/,/,/
COc1cccc(C(C(=O)NCc2ccco2)N(C(=O)Cn2nnc3ccccc32)C2CC2)c1OC (stereo not given),0,1.2,5,-0.37,-0.18,/,/,/
CC(C)(C)Nc1nc(NC(C)(C)C)nc(-n2ccnc2)n1,0,-0.28,-17,5.7*,1.1,17956*,2972,+
SMILES,S1P3 ag,M1 antagonist,S1P1 ag pot,D1 allo mod,M1 agonist,D1 mod confirm,D1 no dopamine,Isoprot counter
Cc1ccc(C(=O)CSc2ncn[nH]2)cc1,0,1.1,12,0.23,0.24,/,/,/
CCCCc1[nH]nc2c1C1(C(=O)N(CC)c3ccccc31)C(C#N)=C(N)O2 (stereo not given),0,-0.047,-7,16*,0.26,13864*,1676,+
CCOC(=O)C1CCN(c2ncnc3c2cnn3-c2ccc(OC)cc2)CC1,0,-0.56,-6,/,0.42,/,/,/
COc1ccc(-c2csc(/C(C#N)=C(\O)CSc3nccn3C)n2)cc1OC,0,0.95,-21,19*,1.1,18552*,1616,+
COCCN(CC(=O)NCc1ccc(OC)cc1)C(=O)CCC(=O)Nc1nccs1,0,0.29,-14,0.28,0.21,/,/,/
CNC(=O)c1ccsc1NC(=O)CN1C(=O)CCC1=O,0,0.71,-5,0.55,0.35,/,/,/
Cc1ccc(CSc2nc3c(c(=O)[nH]c(=O)n3C)n2CCC(C)C)cc1,-2,0.0082,0,4,0.043,/,/,/
COc1ccc(C(c2nnnn2C2CCCC2)N2CCc3ccccc3C2)cc1OC (stereo not given),0,0.45,32,-0.0015,-0.35,/,/,/
Cn1c(=O)c2c(nc(NCc3cccnc3)n2Cc2cccc(C(F)(F)F)c2)n(C)c1=O,-1,0.46,14,-0.91,-0.27,/,/,/
CCOC(=O)c1cnc(-n2nc(C)cc2C)nc1Nc1cccc(C(=O)O)c1,-1,0.023,8,4.3*,0.17,9100*,1376,i
CCOc1cccc(NC(=O)C2CC(=O)NC(=Nc3ccccc3)S2)c1 (stereo not given),-5,-0.54,2,4.1,-0.23,/,/,/
O=C(Nc1ccccc1Cl)N1CCN(c2ccc3nnc(-c4ccccc4)n3n2)CC1,0,-1,-19,5.4*,1.5,14068*,/,+
COc1ccc(-c2cc(C(=O)N3CCCCC3)no2)cc1OC,0,-0.11,-11,9.5*,-0.31,14812*,/,+
COc1ccc(N2CCN(c3ccc(NC(=O)c4ccc5c(c4)OCO5)cc3C#N)CC2)cc1,0,0.85,-23,6.4*,-0.84,5936,/,i
COc1cc(OC)cc(C(=O)N2CCN(c3ncccn3)CC2)c1,0,-0.42,9,0.95,0.2,/,/,/
c1ccc2c(c1)nc(NCC1CCCO1)c1nnnn12 (stereo not given),-1,-0.46,-2,2.9*,-0.73,9992*,1484,i
COc1nc(N(C#N)CC(N)=O)nc(N2CCCC2)n1,1,0.096,-28,8.4*,-0.55,20228*,1780,+
CCCCn1c(SCc2ccc(Cl)cc2)nc2c1c(=O)[nH]c(=O)n2C,0,0.31,-15,7.4*,0.35,25640*,1752,+
